According to ChEMBL document CHEMBL2176900, “Design and synthesis of a novel series of bicyclic heterocycles as potent γ-secretase modulators” (J Med Chem, 2012):
≈ marks a conversion by molar mass, not a printed value.

Tests used:
Rattus norvegicus [1] = assay: Antialzheimer activity in Sprague-Dawley rat assessed as amyloid beta 37 level in CSF at 10 mg/kg, po at 7 hrs by ELISA relative to control; type: functional
Summary of the method: (§1)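 Male Sprague-Dawley rats (180-220 g), fasted overnight, were given 10 mg/kg by gastric intubation as a 5 mg/mL suspension in 0.5% methocellulose. At 2, 4, 7 and 25 h, 50 μL CSF was taken from the cisterna magna under isoflurane, then brain was collected. Aβ37/38/40/42 were measured by MesoScale Discovery sandwich immunoassays. Results are mean % change versus T = 0 h, n = 5.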

Canis familiaris [2] = assay: Antialzheimer activity in beagle dog assessed as amyloid beta 38 level in cerebrospinal fluid at 20 mg/kg, po at 4 hrs by ELISA relative to control
Mus musculus [3] = assay: Inhibition of gamma-secretase in CD1 mouse assessed as total amyloid beta level in brain at 30 mg/kg, po at 24 hrs by ELISA relative to control; type: functional; parameters: scale not given: the % may be the effect or the level left
Summary of the method: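 Fasted male CD1 SPF mice were dosed orally at 10 or 30 mg/kg in 20% Captisol. Right hemisphere was homogenized in 0.4% DEA/50 mM NaCl and the high-speed supernatant neutralized. Aβtotal ELISA used N-terminal JRF/rAβ/2 capture, biotinylated 4G8 and streptavidin-peroxidase, then a fluorogenic substrate (ex 320/em 420 nm). Standards spanned 10000–0.3 pg/mL. Values are % change vs T = 0 h, n = 4.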

Rattus norvegicus [4] = assay: Antialzheimer activity in Sprague-Dawley rat assessed as amyloid beta 38 level in CSF at 10 mg/kg, po at 7 hrs by ELISA relative to control; type: functional; summary of the method: as §1
[5] = Oral bioavailability in beagle dog at 5 mg/kg; type: ADME, organism-based, Canis lupus familiaris; conditions: in vivo
[6] = Plasma concentration in Sprague-Dawley rat at 10 mg/kg, po at 4 hrs by LC-MS/MS analysis; type: ADME, organism-based; parameters: dose 10 mg/kg, route oral
Summary of the method: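 Overnight-fasted male Sprague-Dawley rats (180–220 g) were given 10 mg/kg by gastric intubation of a 5 mg/mL suspension in 0.5% methocellulose. Blood was collected after decapitation at 2, 4, 7 and 25 h under isoflurane anaesthesia. Plasma compound was measured as in the mouse assay, n = 5.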

[7] = Drug metabolism in human liver microsomes at 1 uM after 15 mins by ion-trap mass spectrophotometry; type: ADME, Microsome; conditions: read-out: Drug metabolism
Canis familiaris [8] = assay: Antialzheimer activity in beagle dog assessed as amyloid beta 42 level in cerebrospinal fluid at 20 mg/kg, po at 4 hrs by ELISA relative to control
[9] = Inhibition of sodium channel site 2 at 10 uM
Brain = assay: Drug uptake in CD1 mouse brain at 30 mg/kg, po at 48 hrs by LC-MS/MS analysis; type: ADME, organism-based; parameters: dose 30 mg/kg, route oral; conditions: in vivo, BLD = below limit of detection
Summary of the method: (§2)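 Overnight-fasted male CD1 mice received one oral dose (10 or 30 mg/kg) in 20% Captisol. After sacrifice, the left brain hemisphere was stored at −18 °C. Compound level was quantified by a qualified LC-MS/MS method, alongside EDTA plasma spun at 1900g, 4 °C. n = 4 per time point.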

Plasma = assay: Plasma concentration in CD1 mouse at 10 mg/kg, po at 48 hrs by LC-MS/MS analysis; type: ADME, organism-based; parameters: dose 10 mg/kg, route oral; conditions: in vivo, BLD = below limit of detection
Summary of the method: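 Mice received a single 10 or 30 mg/kg oral dose. Plasma was sampled at several time points up to 48 h, with EDTA plasma obtained by centrifugation at 1900g, 10 min, 4 °C. Compound was quantified by LC-MS/MS, n = 4.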

Rattus norvegicus [10] = assay: Antialzheimer activity in Sprague-Dawley rat assessed as amyloid beta 42 level in brain at 10 mg/kg, po at 25 hrs by ELISA relative to control; type: functional; summary of the method: as §1
Mus musculus [11] = assay: Antialzheimer activity in CD1 mouse assessed as amyloid beta 38 level in brain at 10 mg/kg, po at 8 hrs by ELISA relative to control; type: functional
Summary of the method: (§3)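 Male CD1 SPF mice, fasted overnight, got a single oral dose of 10 or 30 mg/kg. At each time point the right brain hemisphere was homogenized in 0.4% DEA/50 mM NaCl with protease inhibitors and spun at 221300g for 50 min. The supernatant was neutralized with Tris-HCl pH 6.8. Aβ38 or Aβ42 was read by sandwich ELISA with a fluorogenic peroxidase substrate (ex 320/em 420 nm). Results are mean % change versus T = 0 h, n = 4.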

Rattus norvegicus [12] = assay: Antialzheimer activity in Sprague-Dawley rat assessed as amyloid beta 40 level in CSF at 10 mg/kg, po at 2 hrs by ELISA relative to control; type: functional; summary of the method: as §1
[13] = Thermodynamic solubility in fasted state simulated intestinal fluid; type: physicochemical; conditions: read-out: Therm_solubility
Summary of the method: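 Thermodynamic solubility was measured in pH 4.0 and pH 7.4 buffers, 0.01 N HCl, and fasted-state and fed-state simulated intestinal fluids (FaSSIF, FeSSIF). Results are in […].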

Cytochrome P450 3A4 [14] = molecular target: T1, Cytochrome P450 3A4 (Homo sapiens, UniProt P08684); assay: Inhibition of CYP3A4 in human liver microsomes using testosterone as substrate; type: ADME, Microsome
T1 sequence (P08684 whole entry): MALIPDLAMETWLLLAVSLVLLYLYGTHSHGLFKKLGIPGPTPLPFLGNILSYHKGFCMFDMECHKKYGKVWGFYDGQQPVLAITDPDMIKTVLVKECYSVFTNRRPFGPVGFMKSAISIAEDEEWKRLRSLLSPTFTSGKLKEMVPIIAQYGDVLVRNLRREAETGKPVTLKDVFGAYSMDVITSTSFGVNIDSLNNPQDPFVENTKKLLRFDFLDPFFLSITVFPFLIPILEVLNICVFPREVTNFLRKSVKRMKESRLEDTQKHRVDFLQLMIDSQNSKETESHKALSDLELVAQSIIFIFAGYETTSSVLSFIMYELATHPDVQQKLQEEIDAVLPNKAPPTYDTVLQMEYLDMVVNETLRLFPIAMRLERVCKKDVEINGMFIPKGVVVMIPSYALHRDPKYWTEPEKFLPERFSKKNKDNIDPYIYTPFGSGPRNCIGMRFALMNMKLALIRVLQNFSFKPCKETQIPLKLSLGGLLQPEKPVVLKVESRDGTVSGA

Gamma-secretase = assay: Modulation of gamma-secretase in human SK-N-BE(2) cells expressing wild type APP 695 assessed as reduction in amyloid beta 42 level after overnight incubation by sandwich immunoassay; type: cell-based
Summary of the method: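 SK-N-BE(2) cells carrying wild-type APP695, plated at 10⁴ cells/well in Ultraculture with glutamine, NEAA, penicillin/streptomycin plus test compound at a range of concentrations. Incubated overnight at 37 °C, 5% CO₂. Supernatant Aβ42 measured by AlphaLisa sandwich immunoassay (JRF/cAβ42/26 capture, biotinylated JRF/AβN/25). IC50 derived from % of maximal Aβ42 without compound. Mean of at least three determinations.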

Rattus norvegicus [15] = assay: Antialzheimer activity in Sprague-Dawley rat assessed as amyloid beta 37 level in brain at 10 mg/kg, po at 2 hrs by ELISA relative to control; type: functional; summary of the method: as §1
Canis familiaris [16] = assay: Antialzheimer activity in beagle dog assessed as amyloid beta 40 level in cerebrospinal fluid at 20 mg/kg, po at 4 hrs by ELISA relative to control
[17] = Drug uptake in CD1 mouse brain at 30 mg/kg, po at 24 hrs by LC-MS/MS analysis; type: ADME, organism-based; parameters: dose 30 mg/kg, route oral; conditions: read-out: Drug uptake; summary of the method: as §2
Rattus norvegicus [18] = assay: Antialzheimer activity in Sprague-Dawley rat assessed as amyloid beta 38 level in brain at 10 mg/kg, po at 2 hrs by ELISA relative to control; type: functional; summary of the method: as §1
Cytochrome P450 3A4 [19] = molecular target: T1, Cytochrome P450 3A4; assay: Inhibition of CYP3A4 in human liver microsomes using midazolam as substrate; type: ADME, Microsome
Rattus norvegicus [20] = assay: Antialzheimer activity in Sprague-Dawley rat assessed as amyloid beta 42 level in brain at 10 mg/kg, po at 4 hrs by ELISA relative to control; type: functional; summary of the method: as §1
Cytochrome P450 2C19 = Cytochrome P450 2C19 (Homo sapiens, UniProt P33261); assay: Inhibition of CYP2C19 in human liver microsomes using S-mephenytoin as substrate; type: ADME, Microsome
Cytochrome P450 2C19, sequence (P33261 whole entry): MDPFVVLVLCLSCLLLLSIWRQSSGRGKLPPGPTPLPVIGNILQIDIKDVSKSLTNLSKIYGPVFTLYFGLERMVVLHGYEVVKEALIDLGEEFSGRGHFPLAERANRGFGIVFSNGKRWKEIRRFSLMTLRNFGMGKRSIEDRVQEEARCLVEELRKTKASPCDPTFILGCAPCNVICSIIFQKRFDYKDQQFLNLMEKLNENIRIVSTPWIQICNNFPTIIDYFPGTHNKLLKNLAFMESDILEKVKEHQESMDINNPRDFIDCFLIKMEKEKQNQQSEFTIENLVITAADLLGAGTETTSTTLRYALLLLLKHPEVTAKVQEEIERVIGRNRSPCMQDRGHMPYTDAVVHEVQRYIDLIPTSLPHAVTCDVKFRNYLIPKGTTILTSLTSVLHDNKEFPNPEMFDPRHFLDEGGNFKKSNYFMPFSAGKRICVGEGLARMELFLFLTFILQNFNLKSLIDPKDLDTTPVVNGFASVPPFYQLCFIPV

Mus musculus [21] = assay: Antialzheimer activity in CD1 mouse assessed as amyloid beta 42 level in brain at 10 mg/kg, po at 4 hrs by ELISA relative to control; type: functional; summary of the method: as §3

COc1nc(Nc2cccc3c2nc(-c2ccc(F)cc2)n3C)ccc1-n1cnc(C)c1
Activity (Rattus norvegicus [1]): 929% | Activity (Canis familiaris [2]): 134% | Activity (Mus musculus [3]): 104% | Activity (Rattus norvegicus [4]): 153% | bioavailability [5]: 64% | concentration at 4 h [6]: 4.4 µM | metabolised at 0.25 h, 1 µM [7]: 6% | Activity (Canis familiaris [8]): 81% | inhibition [9]: 60% | Drug uptake (Brain): BLD | Cp (Plasma): BLD | Activity (Rattus norvegicus [10]): 92% | Activity (Mus musculus [11]): 124% | Activity (Rattus norvegicus [12]): 60% | solubility thermodynamic [13]: 3 µg/mL (≈ 7 µM) | IC50 (Cytochrome P450 3A4 [14]): 2900 nM | IC50 (Gamma-secretase): 16 nM | Activity (Rattus norvegicus [15]): 502% | Activity (Canis familiaris [16]): 89% | concentration at 24 h [17]: 440 nM | Activity (Rattus norvegicus [18]): 149% | IC50 (Cytochrome P450 3A4 [19]): 8.7 µM | Activity (Rattus norvegicus [20]): 64% | IC50 (Cytochrome P450 2C19): 3.5 µM | Activity (Mus musculus [21]): 49%
